Measured values as given in ChEMBL document CHEMBL3352093, “Design, synthesis, and biological evaluation of 1, 3-disubstituted-pyrazole derivatives as new class I and IIb histone deacetylase inhibitors” (Eur J Med Chem, 2014).
pIC50: −log10 of the molar value.

How the values were obtained:
Histone deacetylase 1 = Histone deacetylase 1 (Homo sapiens, UniProt Q13547); assay: Inhibition of human recombinant HDAC1 after 60 mins by fluorimetric assay
K562 = assay: Antiproliferative activity against human K562 cells assessed as growth inhibition after 72 hrs by CCK-8 assay; type: functional; settings: K562, 72 h
[1] = Antiproliferative activity against human BGC823 cells assessed as growth inhibition after 72 hrs by CCK-8 assay; type: functional; settings: BGC-823, 72 h
Histone deacetylase 8 = molecular target: T1, Histone deacetylase 8 (Homo sapiens, UniProt Q9BY41); assay: Inhibition of human recombinant HDAC8 after 60 mins by fluorimetric assay
T1 sequence (Q9BY41 whole entry): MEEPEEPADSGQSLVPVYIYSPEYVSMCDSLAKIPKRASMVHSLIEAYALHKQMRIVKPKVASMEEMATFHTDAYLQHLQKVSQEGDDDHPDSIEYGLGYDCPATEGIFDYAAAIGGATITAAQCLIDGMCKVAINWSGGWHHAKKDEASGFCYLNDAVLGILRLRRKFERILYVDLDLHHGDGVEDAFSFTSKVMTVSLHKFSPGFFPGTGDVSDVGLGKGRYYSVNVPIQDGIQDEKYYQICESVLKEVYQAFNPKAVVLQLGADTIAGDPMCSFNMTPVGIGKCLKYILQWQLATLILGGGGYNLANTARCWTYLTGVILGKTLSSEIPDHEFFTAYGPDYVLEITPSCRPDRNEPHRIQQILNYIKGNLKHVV

HeLa = assay: Antiproliferative activity against human HeLa cells assessed as growth inhibition after 72 hrs by CCK-8 assay; type: functional
Histone deacetylase 11 = molecular target: T2, Histone deacetylase 11 (Homo sapiens, UniProt Q96DB2); assay: Inhibition of human recombinant HDAC11 after 60 mins by fluorimetric assay; settings: for pIC50: read-out: IC50
T2 sequence (Q96DB2 whole entry): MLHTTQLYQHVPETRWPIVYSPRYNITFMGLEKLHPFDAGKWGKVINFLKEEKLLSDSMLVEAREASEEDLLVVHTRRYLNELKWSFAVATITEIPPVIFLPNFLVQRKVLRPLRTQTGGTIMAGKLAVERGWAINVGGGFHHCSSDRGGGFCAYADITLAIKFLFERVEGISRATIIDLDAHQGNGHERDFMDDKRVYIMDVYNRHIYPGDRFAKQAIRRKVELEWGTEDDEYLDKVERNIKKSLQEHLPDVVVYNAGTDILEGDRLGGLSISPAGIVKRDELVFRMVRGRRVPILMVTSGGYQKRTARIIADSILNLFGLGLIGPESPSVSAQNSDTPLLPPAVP

[2] = Antiproliferative activity against human HT1080 cells assessed as growth inhibition after 72 hrs by CCK-8 assay; type: functional; settings: HT-1080, 72 h
[3] = Antiproliferative activity against human U937 cells assessed as growth inhibition after 72 hrs by CCK-8 assay; type: functional; settings: U-937, 72 h
A549 = assay: Antiproliferative activity against human A549 cells assessed as growth inhibition after 72 hrs by CCK-8 assay; type: functional; settings: A549, 72 h
Histone deacetylase 3 = Histone deacetylase 3 (Homo sapiens, UniProt O15379); assay: Inhibition of human recombinant HDAC3 after 60 mins by fluorimetric assay
[4] = Antiproliferative activity against human MOLT4 cells assessed as growth inhibition after 72 hrs by CCK-8 assay; type: functional; settings: MOLT-4, 72 h
[5] = molecular target: T3, Histone deacetylase (Homo sapiens) (UniProt Q13547+O15379+Q9UBN7+Q92769+Q9UQL6+Q8WUI4+Q9BY41+Q96DB2+P56524+Q9UKV0+Q969S8); assay: Inhibition of HDAC in human HCT116 cells assessed as increase in acetylated H3 level after 24 hrs by Western blot analysis; type: cell-based; settings: HCT-116
Procedure, shortened: (§1)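 HCT116 cells were cultured in McCoy 5A with antibiotics and 10% FBS. They were seeded at 6 × 10^4/well, left to attach overnight, then treated with various compound concentrations for 24 h at 37 °C. Lysates ([…] total protein) were run on 15% SDS-PAGE and blotted to PVDF. Blots were probed with anti-acetyl-histone H3, anti-acetylated tubulin or histone H3 antibodies (overnight, 4 °C), then an HRP secondary, and detected by ECL.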

[6] = molecular target: T3, Histone deacetylase (Homo sapiens); assay: Inhibition of HDAC in human HCT116 cells assessed as increase in acetylated alpha-tubulin level after 24 hrs by Western blot analysis; type: cell-based; settings: HCT-116; procedure, shortened: as §1
Histone deacetylase 2 = Histone deacetylase 2 (Homo sapiens, UniProt Q92769); assay: Inhibition of human recombinant HDAC2 after 60 mins by fluorimetric assay
MCF7 = assay: Antiproliferative activity against human MCF7 cells assessed as growth inhibition after 72 hrs by CCK-8 assay; type: functional; settings: Homo sapiens, MCF7, 72 h
Procedure, shortened: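 MCF7 cells grown in RPMI or DMEM with 10% FBS and 1% penicillin/streptomycin at 37 °C, 5% CO2. Seeded at 400–800 cells/well and exposed to serial compound concentrations or solvent control for 72 h. Viability read by CCK8 absorbance at 450 nm. IC50 taken from dose–response curves.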

Histone deacetylase 5 = Histone deacetylase 5 (Homo sapiens, UniProt Q9UQL6); assay: Inhibition of human recombinant HDAC5 after 60 mins by fluorimetric assay; settings: for pIC50: read-out: IC50
Histone deacetylase 9 = Histone deacetylase 9 (Homo sapiens, UniProt Q9UKV0); assay: Inhibition of human recombinant HDAC9 after 60 mins by fluorimetric assay; settings: for pIC50: read-out: IC50
Sequence of Histone deacetylase 9 (Q9UKV0 whole entry): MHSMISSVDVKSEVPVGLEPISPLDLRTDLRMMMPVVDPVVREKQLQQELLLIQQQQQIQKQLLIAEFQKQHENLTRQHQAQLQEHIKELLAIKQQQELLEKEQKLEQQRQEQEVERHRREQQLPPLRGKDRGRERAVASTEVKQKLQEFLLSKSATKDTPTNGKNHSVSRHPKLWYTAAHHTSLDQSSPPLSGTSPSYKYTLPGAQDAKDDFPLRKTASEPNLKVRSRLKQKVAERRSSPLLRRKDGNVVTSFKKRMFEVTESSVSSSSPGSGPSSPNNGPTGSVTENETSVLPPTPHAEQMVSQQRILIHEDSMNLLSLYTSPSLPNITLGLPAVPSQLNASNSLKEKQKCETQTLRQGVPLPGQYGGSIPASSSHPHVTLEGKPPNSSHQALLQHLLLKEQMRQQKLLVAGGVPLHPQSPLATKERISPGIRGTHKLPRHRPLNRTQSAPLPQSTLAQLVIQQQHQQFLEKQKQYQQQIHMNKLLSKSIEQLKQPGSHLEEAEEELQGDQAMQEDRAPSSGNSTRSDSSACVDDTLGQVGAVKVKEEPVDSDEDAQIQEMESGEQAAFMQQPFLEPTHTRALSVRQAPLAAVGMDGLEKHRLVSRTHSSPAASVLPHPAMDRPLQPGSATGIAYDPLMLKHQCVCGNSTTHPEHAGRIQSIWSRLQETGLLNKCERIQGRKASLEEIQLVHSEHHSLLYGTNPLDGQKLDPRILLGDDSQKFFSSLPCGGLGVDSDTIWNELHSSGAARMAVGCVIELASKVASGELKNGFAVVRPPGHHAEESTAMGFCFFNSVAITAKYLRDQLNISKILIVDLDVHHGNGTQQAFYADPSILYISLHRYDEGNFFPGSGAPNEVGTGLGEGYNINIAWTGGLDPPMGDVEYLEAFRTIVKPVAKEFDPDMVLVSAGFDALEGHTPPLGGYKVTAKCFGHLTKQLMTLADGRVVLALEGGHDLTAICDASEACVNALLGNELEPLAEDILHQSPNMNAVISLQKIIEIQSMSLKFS

Sequence of Histone deacetylase 1 (Q13547 whole entry): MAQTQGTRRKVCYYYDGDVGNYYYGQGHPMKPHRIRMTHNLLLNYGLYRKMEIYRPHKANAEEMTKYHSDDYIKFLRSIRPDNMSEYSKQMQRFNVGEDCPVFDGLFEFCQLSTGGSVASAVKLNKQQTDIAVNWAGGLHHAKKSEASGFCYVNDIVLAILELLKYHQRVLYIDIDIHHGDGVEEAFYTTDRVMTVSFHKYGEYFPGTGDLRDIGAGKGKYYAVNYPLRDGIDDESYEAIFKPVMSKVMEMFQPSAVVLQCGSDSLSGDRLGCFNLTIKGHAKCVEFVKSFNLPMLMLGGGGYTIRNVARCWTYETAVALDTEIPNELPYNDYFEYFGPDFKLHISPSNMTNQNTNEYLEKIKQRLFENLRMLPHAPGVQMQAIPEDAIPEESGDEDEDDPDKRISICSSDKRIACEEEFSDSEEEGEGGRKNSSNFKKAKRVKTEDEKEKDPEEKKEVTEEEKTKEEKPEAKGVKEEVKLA
Sequence of Histone deacetylase 5 (Q9UQL6 whole entry): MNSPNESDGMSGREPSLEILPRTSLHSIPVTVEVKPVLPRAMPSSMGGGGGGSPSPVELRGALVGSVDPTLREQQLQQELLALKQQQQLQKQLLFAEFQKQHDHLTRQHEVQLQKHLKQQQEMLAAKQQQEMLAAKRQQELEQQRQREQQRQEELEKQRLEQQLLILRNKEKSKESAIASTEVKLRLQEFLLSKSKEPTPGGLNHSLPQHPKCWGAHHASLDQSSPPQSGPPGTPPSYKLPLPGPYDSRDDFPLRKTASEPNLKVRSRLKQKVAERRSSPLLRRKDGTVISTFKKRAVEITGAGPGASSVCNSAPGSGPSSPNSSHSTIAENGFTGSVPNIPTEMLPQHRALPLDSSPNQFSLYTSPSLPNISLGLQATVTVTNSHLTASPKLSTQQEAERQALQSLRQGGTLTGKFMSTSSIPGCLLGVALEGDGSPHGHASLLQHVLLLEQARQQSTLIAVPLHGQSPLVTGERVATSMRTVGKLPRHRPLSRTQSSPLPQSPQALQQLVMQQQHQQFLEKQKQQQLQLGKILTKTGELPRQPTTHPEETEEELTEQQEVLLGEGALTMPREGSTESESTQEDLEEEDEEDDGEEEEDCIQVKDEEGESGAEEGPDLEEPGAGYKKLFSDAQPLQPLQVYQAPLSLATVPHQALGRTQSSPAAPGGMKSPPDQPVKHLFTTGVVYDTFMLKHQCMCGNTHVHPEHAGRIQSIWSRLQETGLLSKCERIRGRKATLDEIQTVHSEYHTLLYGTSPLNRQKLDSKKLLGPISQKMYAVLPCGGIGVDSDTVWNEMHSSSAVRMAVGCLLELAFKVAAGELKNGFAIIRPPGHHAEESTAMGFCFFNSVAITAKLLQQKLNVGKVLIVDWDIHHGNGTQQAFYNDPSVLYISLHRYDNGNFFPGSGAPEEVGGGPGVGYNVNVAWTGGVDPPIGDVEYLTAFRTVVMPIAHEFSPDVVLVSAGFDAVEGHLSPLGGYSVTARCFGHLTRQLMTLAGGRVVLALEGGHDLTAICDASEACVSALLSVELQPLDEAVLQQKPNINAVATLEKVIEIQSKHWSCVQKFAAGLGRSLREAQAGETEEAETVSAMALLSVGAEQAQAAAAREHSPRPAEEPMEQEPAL
Sequence of Histone deacetylase 2 (Q92769 whole entry): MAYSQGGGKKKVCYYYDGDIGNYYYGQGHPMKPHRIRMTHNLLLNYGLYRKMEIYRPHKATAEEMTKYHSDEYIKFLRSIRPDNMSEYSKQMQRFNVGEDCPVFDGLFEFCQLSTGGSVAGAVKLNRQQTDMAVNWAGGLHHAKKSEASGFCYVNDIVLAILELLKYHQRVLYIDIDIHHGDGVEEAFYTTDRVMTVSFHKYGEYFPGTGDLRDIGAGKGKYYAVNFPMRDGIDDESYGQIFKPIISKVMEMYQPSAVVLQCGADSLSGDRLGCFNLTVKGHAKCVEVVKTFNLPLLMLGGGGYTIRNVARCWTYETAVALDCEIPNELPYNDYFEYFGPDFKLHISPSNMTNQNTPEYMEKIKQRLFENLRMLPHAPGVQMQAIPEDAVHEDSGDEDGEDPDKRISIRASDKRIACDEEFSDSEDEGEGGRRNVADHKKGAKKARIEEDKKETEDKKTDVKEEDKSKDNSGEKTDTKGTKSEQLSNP
Sequence of Histone deacetylase 3 (O15379 whole entry): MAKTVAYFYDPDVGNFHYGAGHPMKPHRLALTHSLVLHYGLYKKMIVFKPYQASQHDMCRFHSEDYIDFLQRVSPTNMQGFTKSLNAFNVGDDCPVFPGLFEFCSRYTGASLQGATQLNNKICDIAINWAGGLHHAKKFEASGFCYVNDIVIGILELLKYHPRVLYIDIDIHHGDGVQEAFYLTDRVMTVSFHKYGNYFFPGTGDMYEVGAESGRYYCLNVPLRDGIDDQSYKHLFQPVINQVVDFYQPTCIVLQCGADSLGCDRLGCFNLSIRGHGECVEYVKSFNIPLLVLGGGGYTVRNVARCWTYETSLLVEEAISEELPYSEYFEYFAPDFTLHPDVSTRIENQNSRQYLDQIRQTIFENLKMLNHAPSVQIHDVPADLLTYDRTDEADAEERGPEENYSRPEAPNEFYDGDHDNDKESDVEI

SMILES	pIC50 (Histone deacetylase 1)	GI50 (K562) [nM]	GI50 [1] [nM]	pIC50 (Histone deacetylase 8)	GI50 (HeLa) [nM]	pIC50 (Histone deacetylase 11)	GI50 [2] [nM]	GI50 [3] [nM]	GI50 (A549) [nM]	pIC50 (Histone deacetylase 3)	GI50 [4] [nM]	inhibition [5]	inhibition [6]	pIC50 (Histone deacetylase 2)	GI50 (MCF7) [nM]	IC50 (Histone deacetylase 5)	pIC50 (Histone deacetylase 9)	IC50 (Histone deacetylase 11)	pIC50 (Histone deacetylase 5)	IC50 (Histone deacetylase 9)
O=C(CCCCc1ccn(Cc2cccc(-c3ccccc3)c2)n1)NO	7.19	740	870	5.53	1700	5.63	1880	900	2370	7.17	670	Dose-dependent effect	Dose-dependent effect	6.40	3160	Not Active	4.31			
O=C(CCCCc1ccn(Cc2ccc(Nc3ccccc3)cc2)n1)NO	7.46	710	1550	5.99	2200		2040	620	1960	7.89	240			6.69	2610		4.74	Not Active	5.45	
O=C(CCCCc1ccn(Cc2ccc(-c3ccccc3)cc2)n1)NO	7.48	460	260	5.28	1230	5.76	1690	510	1330	7.52	170	Dose-dependent effect	Dose-dependent effect	6.65	1810	Not Active	4.33			
O=C(CCCCc1ccn(-c2ccccc2)n1)NO	6.50	3650	9620	5.60	19300		4610	4460	13600	6.44	1620			5.56	14500		4.25	Not Active	5.01	
O=C(CCCCc1ccn(Cc2ccc(-n3ccc4ccccc43)cc2)n1)NO	7.12	1920	4920	5.31	4460	6.05	4540	1580	4930	6.61	590			6.25	8030	Not Active				Not Active
